Test results from ChEMBL document CHEMBL4831480, “Identification of First-in-Class Inhibitors of Kallikrein-Related Peptidase 6 That Promote Oligodendrocyte Differentiation” (J Med Chem, 2021).

Biological target: T1, Kallikrein-6 (Homo sapiens, UniProt Q92876)
Experiment: Inhibition of KLK6 (unknown origin) assessed as release of AMC fluorescent product using Boc-QAR-AMC as substrate at 10 uM incubated for 30 mins by microplate reader; call rule not given here
Summary of the method: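 KLK6 (activated with lysylendopeptidase) at 2 nM was preincubated 15 min at 37 °C with compound (10 μM screen, or a range within 0.1–100 μM) or DMSO <2%. Reaction started with Boc-QAR-AMC 100 μM in 50 mM Tris, 1 M citrate, 0.05% Brij-35, pH 7.4. AMC read at ex 360/em 460 nm for 30 min. % inhibition taken from initial rates versus DMSO; IC50 from curve fit; ≥3 independent experiments in duplicate.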

SMILES	inhibition [%]
NCc1ccc(NC(=O)c2ccc(C(F)(F)F)cc2O)cc1	47
COc1ccc(O)c(C(=O)Nc2ccc(CN)cc2)c1	21.8
NCc1ccc(NC(=O)c2ccc3ccccc3c2)cc1	19.8

Further lines, results first:

inhibition [%]	SMILES
7.27	Cc1cccc(O)c1C(=O)Nc1ccc(CN)cc1
26.5	Cc1ccc(O)c(C(=O)Nc2ccc(CN)cc2)c1
30	NCc1ccc(NC(=O)c2cc(Br)ccc2O)cc1
8.86	NCc1ccc(NC(=O)c2ncccc2O)cc1
20	Cc1cccc(C(=O)Nc2ccc(CN)cc2)c1O
14.8	NCc1ccc(NC(=O)c2ccccc2O)cc1

Biological target: T1, Kallikrein-6
Experiment: Inhibition of KLK6 (unknown origin) assessed as release of AMC fluorescent product using Boc-QAR-AMC as substrate incubated for 30 mins by microplate reader

IC50	SMILES
Not Active	CC(C)(C)c1ccc(O)c(CNc2ccc(CN)cc2)c1.Cl
Not Active	NCc1ccc(NC(=O)c2c[nH]c3ccccc3c2=O)cc1
Not Active	Cl.NCc1ccc(NC(=O)c2ccc(F)cc2O)cc1
Not Active	Cl.NCc1ccc(NC(=O)c2c(O)ccc3ccccc23)cc1
Not Active	Cl.NCc1ccc(NC(=O)c2cc3ccccc3[nH]2)cc1
Not Active	Cl.O=C(NC1CCNCC1)c1ccc2ccccc2c1O
